Compound activity as filed in PubChem.
NALP3 yeast inh – blocks the NALP3 inflammasome reconstituted in yeast. 0.39% of 330,000 active. Yeast reconstituted NLRP3/ASC/caspase-1, beta-gal luminescence, 24 h. inhibition, % at 10 µM;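 active means inhibition of 50% or more; inactive means inhibition below 50%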;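 further: plate controls were induced DMSO wells for no effect and uninduced yeast grown without galactose for full effect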
Calb FLC – C. albicans growth modulation with fluconazole; growth inhibition, % (concentration not given with the values); C. albicans CaCi-2 + fluconazole, Alamar Blue growth, 48 h; 0.57% of 300,000 active;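 active means growth inhibition above about 58% in most replicates, limit read from the data, passing the limit was not always enough; inconclusive means exactly half the replicates above a set limit; inactive means most replicates below a set limit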;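 further: all wells also contain fluconazole at 8 µg/ml as a sub-toxic cotreatment; 0% = median of DMSO wells and 100% = median of geldanamycin control wells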
NALP1 yeast inh – blocks the NALP1 inflammasome reconstituted in yeast; 0.61% of 280,000 active; S. cerevisiae NALP1/ASC/caspase-1 growth, X-gal OD620, 72 h; inhibition, % at 10 µM; in the data active means inhibition mostly above about 24%, no sharp cut-off; inactive means mostly below about 32%
T cruzi repl – blocks replication of Trypanosoma cruzi. AID 1885. T. cruzi beta-gal in NIH3T3, luminescence, 90 h. 1.4% of 300,000 active. inhibition, % (concentration not given with the values);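 active means mean inhibition across valid replicates above about 55%, limit read from the data; inconclusive means mean below that limit but half or more replicates reach it; inactive means mean below it, under half of replicates reach it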;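 further: signal also drops with host cell toxicity which is not excluded here; 0% = plate median of DMSO wells and 100% = zero luminescence signal; higher percent means less beta-gal luminescence so fewer parasites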
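compound dosing = single 50 nL compound addition per well in DMSO | material = NIH/3T3 host cells with β-galactosidase reporter T. cruzi | input = 5,000 host fibroblasts per well | timing = ≥90 h infection period, 3 h prior cell attachment | read-out basis = percent inhibition of parasite-derived β-gal signal | detection = GalScreen β-gal luminescence, detergent lysis, 60 min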
PolyA inh – yeast polyadenylation inhibition. 0.02% of 300,000 active. activity score, % at 12 µM. S. cerevisiae SKY197-pL101 polyadenylation reporter, beta-gal luminescence; efflux-impaired pdr1/pdr3 knockout yeast; score 100 = 6 SD above DMSO. AID 1875;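 active means lowest replicate activity score at least 50, where 100 means six control SD above control mean; inconclusive means lowest score under 50 but half or more replicates reach 50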;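 further: yeast exposed to compound for 9 h at 30 °C; higher score means more reporter readthrough which indicates perturbed polyadenylation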
Lmaj promast – Leishmania major promastigote growth inhibition | 9% of 200,000 active | inhibition, % at 10 µM | Leishmania major promastigotes, resazurin fluorescence viability; in the data active means inhibition above about 50%;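 further: promastigotes grown with compound for 44 hours at 28 °C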
An asterisk follows results filed as active; u = inconclusive; x = no result given. Only a selection was taken, and hits are over-represented in it overall.

SMILES | NALP3 yeast inh | Calb FLC | NALP1 yeast inh | T cruzi repl | PolyA inh | Lmaj promast
CCOc1ccc(C(=O)CCC(=O)N(CC)CC(=O)NCc2ccc(Cl)cc2)cc1 | 13.4 | 8.3 | 13.7 | 8.0 | 8.1 | x
CCOC(=O)C1(C)NC(c2ccc(OC)cc2OC)C2C(=O)N(CC)C(=O)C21 (stereo not given) | 3.8 | -1.5 | 7.4 | -19.6 | 23.0 | -4.7
COc1ccc(NS(=O)(=O)c2cccc(NC(=O)CCC(=O)c3ccc(Cl)cc3)c2)cc1 | 9.5 | -1.1 | 35.1 | -15.5 | -4.4 | 79.5*
Cn1cc(C(N)=O)c2ccccc21 | 10.5 | -1.5 | -6.3 | -15.2 | 0.7 | -6.7
CCC(C)(C)c1ccc(OCCCC[n+]2cccc(C)c2)c(C(C)(C)CC)c1 | x | -1.1 | 33.0* | 59.6* | -15.5 | 100.5*
Cc1ccc(OC(F)F)c(NC(=O)Nc2cccc(C(F)(F)F)c2)c1 | -1.9 | -27.5 | -0.6 | 55.3* | -16.1 | 21.5
COc1ccc(COc2cc(-c3cccc(OC)c3)nc3ccc(NC(=O)c4ccc(N(C)C)cc4)cc23)cc1 | 8.0 | -6.9 | 11.5 | 6.2 | 0.1 | 84.2*
N/C(=N\OC(=O)c1ccc2c(c1)OCO2)c1cccc(Br)c1 | 15.3 | 13.8 | -0.6 | -4.6 | -0.2 | 3.3
CC(=O)N(c1cccc(C(F)(F)F)c1)c1nc(/C=C/C(=O)O)cs1 | 3.1 | 5.2 | x | 3.3 | -7.9 | x
CC1(C)CC(N2CCOCC2)=CC(=[N+]2CCOCC2)C1 | -0.2 | -6.6 | -3.9 | 9.3 | -1.6 | -8.0
CCOC(=O)N1CCN(c2cc(N3CCN(CC)CC3)c(F)cc2[N+](=O)[O-])CC1C (stereo not given) | 13.0 | -4.4 | 17.2 | 60.2* | -10.3 | 100.2*
COc1ccc(-c2cc(C(=O)N3CCN(c4ncccn4)CC3)c3ccccc3n2)cc1OC | 16.8 | x | x | x | x | x
COc1cc(OC)c(-c2nn3c(C4CCCCC4)nnc3s2)cc1OC | 2.5 | 10.4 | 9.0 | 23.2 | 23.5 | 56.5*
COc1ccc(C2CC(c3ccc(Br)cc3)Nc3nc(N)nn32)cc1 (stereo not given) | -6.5 | 12.4 | 9.6 | 44.4 | -70.1 | 9.0
COc1cccc(N2CCN(C(c3ccccn3)c3nnnn3C(C)(C)C)CC2)c1 (stereo not given) | 7.6 | -3.8 | 2.7 | 12.5 | -2.0 | -3.7
CCSc1nnc(NC(=O)C2CCN(S(=O)(=O)c3ccccc3C(F)(F)F)CC2)s1 | 6.9 | -2.8 | 12.5 | 20.0 | 4.7 | 55.1*
O=C(c1ccccc1)c1ccc(OCCCN2CCCC2)cc1 | 4.5 | 4.7 | 32.7 | 54.7* | -5.0 | 99.0*
O=C(Nc1cccc(N2C(=O)C=CC2=O)c1)c1cccs1 | -12.8 | 6.8 | x | 61.2* | 1.7 | x
O=C(Nc1ccc2c(c1)OCO2)N1CCN(c2ccccc2Cl)CC1 | -6.7 | -18.2 | -20.1 | -12.9 | 4.2 | 79.5*
CC1(C)CC(=O)C2=C(C1)N(c1ccc(F)cc1)C(=O)C2(NC(=O)c1ccccc1)C(F)(F)F (stereo not given) | 3.1 | -5.4 | -5.4 | -6.9 | 10.9 | -3.0
Cc1ccc2oc(C(F)(F)C(F)F)cc(=O)c2c1 | -0.5 | -8.8 | 6.0 | -18.1 | 0.8 | x
CN1CCN(CCCN2c3ccccc3Sc3ccc(Cl)cc32)CC1 | 37.6 | x | 35.8 | 31.5 | 1.9 | 99.7*
COc1ccc(CNC(=O)c2c(F)c(F)c(F)c(F)c2F)cc1 | 4.9 | 0.5 | 22.0 | 4.7 | 15.2 | 52.7*
CCOC(=O)c1c(-c2ccc(C)o2)csc1NC(=O)CN1CCOCC1 | 17.6 | 5.3 | -24.1 | 9.8 | -7.4 | 88.6*
CC(C)Oc1ccc(C(CC(=O)N(C)CCC#N)c2ccc(F)cc2)cc1 (stereo not given) | 9.1 | u | 29.3 | 2.9 | 18.7 | 52.8*
SMILES | NALP3 yeast inh | Calb FLC | NALP1 yeast inh | T cruzi repl | PolyA inh | Lmaj promast
N#CCCN(C(=O)CO/N=C/c1cccc([N+](=O)[O-])c1)c1ccccc1 | 18.6 | -7.1 | 0.4 | -5.0 | x | 7.4
O=C(CNC(=O)c1cccc(F)c1)N/N=C/C=C/c1ccccc1 | 6.1 | -3.0 | 9.0 | -1.5 | -1.1 | 2.3
COc1ccc(-c2ccc(N)[n+](CCCC(=O)O)n2)cc1 | 14.1 | 0.9 | x | -9.0 | -1.2 | x
CCN(CC)Cc1cc(NC2=NS(=O)(=O)c3ccccc32)ccc1OC(=O)C(C)C | -0.6 | 21.0 | 1.6 | -23.5 | 7.6 | 99.0*
C/C(=N\NC(=S)Nc1cc(S(=O)(=O)N2CCOCC2)ccc1Cl)c1ccccc1F | 30.8 | 13.0 | 20.6 | 43.0 | -22.7 | 71.5*
O=C(NC(Cc1ccccc1)C(=O)O)c1ccc(S(=O)(=O)N2CCCCC2)cc1 (stereo not given) | 13.0 | 0.3 | -6.0 | 0.6 | -6.2 | 55.4*
CC1CCN(C(=O)C(C)OC(=O)CSc2ccc([N+](=O)[O-])cc2)CC1 (stereo not given) | 4.9 | x | x | x | x | x
Cc1ccccc1NC(=O)CNC(=O)c1ccc(C(F)(F)F)cc1 | 7.1 | -6.8 | 31.9 | -6.5 | 2.4 | 62.1*
CSc1ccccc1C(=O)C1CCCN(C(=O)c2cncs2)C1 (stereo not given) | -3.0 | u | 21.3 | -2.9 | 16.8 | x
Cn1nnnc1SC(C(=O)Nc1cccc(C(F)(F)F)c1)c1ccccc1 (stereo not given) | 11.4 | 6.5 | 22.7 | -8.8 | 26.8 | 61.5*
Cc1nnc(SCC(=O)O)o1 | 8.9 | 20.3 | 25.9* | 8.5 | 20.3 | -8.7
O=C(COC(=O)C12CC3CC(CC(Br)(C3)C1)C2)Nc1cccnc1Cl | 12.8 | 4.4 | 15.5 | 9.4 | -0.5 | -4.1
Cc1ccc(C(=O)OCC(=O)N2CC(C)CC(C)C2)cc1S(=O)(=O)N1CCOCC1 (stereo not given) | 5.3 | -5.1 | 4.8 | -3.5 | -19.8 | x
CC(C)(C)c1ccc(/C=C/C(=O)Nc2ccncc2)cc1 | 16.8 | 17.8 | 30.7 | 36.1 | -4.8 | 87.7*
COc1ccc(C2=Nn3c(nnc3-c3ccc(OC)cc3)SC2)cc1 | x | 21.9 | 21.3 | -12.3 | 3.8 | 60.9*
CCC(CC)C1C(C#N)=C(N)Oc2n[nH]c(C)c21 (stereo not given) | -1.0 | -9.5 | 7.3 | -6.7 | 3.3 | 98.9*
CC(C)Cc1cc(CN2CCC(CO)(Cc3cccc(C(F)(F)F)c3)CC2)[nH]n1 | 14.4 | -4.6 | -2.2 | 34.7 | 11.1 | 85.4*
COc1ccc(NC(=O)Cn2nnc(-c3ccccc3NS(=O)(=O)c3ccccc3)n2)cc1 | -12.0 | -3.2 | -16.9 | -27.0 | 9.2 | 43.7
CN(C)CCNC(=O)C(=O)NCC1OCCCN1S(=O)(=O)c1cccs1 (stereo not given) | -5.0 | -1.8 | 24.1 | -16.4 | 11.0 | -3.4
Cc1ccc(NC(=O)C2CC(=O)N(c3ccc4c5c(cccc35)CC4)C2)cc1 (stereo not given) | 17.4 | -0.4 | 6.7 | -9.3 | 15.6 | 12.3
CN(c1nc(-c2ccccc2)cs1)C1CCS(=O)(=O)C1 (stereo not given) | 20.3 | -8.4 | 5.1 | -9.8 | 2.0 | -1.8
COC(=O)c1cc(-c2cc(OC)ccc2OC)nc2c1c(=O)n(C)c(=O)n2Cc1ccccc1 | 25.4 | 1.4 | 5.9 | 39.1 | -12.1 | x
O=C(CC1SC(=Nc2ccc(OC(F)F)cc2)N(CCN2CCOCC2)C1=O)Nc1ccc(F)cc1F (stereo not given) | -5.5 | 12.5 | -6.4 | 19.3 | 23.2 | 62.0*
COc1ccc(NC(=O)C23CC4CC(C2)CC(n2cnc(Br)n2)(C4)C3)c(C)c1 | 8.8 | 22.3 | 8.1 | 0.4 | 2.4 | -4.0
Cc1ccc(NC(=S)NC2CC3CCC(C2)N3Cc2ccco2)cc1C (stereo not given) | 7.7 | -12.3 | -3.9 | 0.3 | 0.5 | 99.5*
